The source made the active and inactive calls. The calls are words filed in the database; no cut-off is given here.
What was measured:
[1] = test system: PBMC; assay: Antiproliferative activity against human PBMC cells after 72 hrs by MTT assay; assay type: cell-based
Outline: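 Cells seeded and pre-incubated 24 h at 37 °C, 5% CO2, then exposed to compounds for 72 h. MTT (5 mg/mL stock) added for 4 h, formazan dissolved in DMSO for 10 min at room temperature, absorbance read at 570 nm. 0.1% DMSO as negative and 5-FU as positive reference. IC50 derived from inhibition ratios; mean ± SD of three independent experiments.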

[2] = test system: HL-60; assay: Cell cycle arrest in human HL60 cells assessed as accumulation at G1 phase at 1.2 uM after 48 hrs by propidium iodide/RNase A staining-based flow cytometric analysis (reference value: 65.75%); assay type: functional
[3] = test system: HL-60; assay: Induction of apoptosis in human HL60 cells assessed as viable cells at 0.3 uM after 48 hrs by Annexin V-FITC/propidium iodide staining-based flow cytometric analysis (reference value: 95.56%); assay type: functional; conditions: HL-60, 48 h, read-out: Activity
[4] = test system: HL-60; assay: Induction of apoptosis in human HL60 cells assessed as necrotic cells at 0.3 uM after 48 hrs by Annexin V-FITC/propidium iodide staining-based flow cytometric analysis (reference value: 0.02%); assay type: functional
[5] = test system: HL-60; assay: Induction of apoptosis in human HL60 cells assessed as viable cells at 0.6 uM after 48 hrs by Annexin V-FITC/propidium iodide staining-based flow cytometric analysis (reference value: 95.56%); assay type: functional; conditions: HL-60, 48 h, read-out: Activity
[6] = test system: HL-60; assay: Induction of apoptosis in human HL60 cells assessed as early apoptotic cells at 0.6 uM after 48 hrs by Annexin V-FITC/propidium iodide staining-based flow cytometric analysis (reference value: 2.31%); assay type: functional
[7] = test system: HL-60; assay: Induction of apoptosis in human HL60 cells assessed as viable cells at 1.2 uM after 48 hrs by Annexin V-FITC/propidium iodide staining-based flow cytometric analysis (reference value: 95.56%); assay type: functional; conditions: HL-60, 48 h, read-out: Activity
[8] = test system: HL-60; assay: Induction of mitochondrial membrane potential loss in human HL60 cells assessed as cell population with intact mitochondrial membrane potential at 0.6 uM after 48 hrs by JC1 staining-based flow cytometry analysis (reference value: 92.35%); assay type: functional
[9] = test system: HL-60; assay: Induction of apoptosis in human HL60 cells assessed as morphological changes by measuring chromatin condensation at 0.3 to 1.2 uM after 48 hrs by Hoechst 33258 staining-based fluorescence microscopic analysis; assay type: functional, cell-based
Outline: (§1)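 HL-60 pre-incubated 24 h, then treated 48 h with 0, 0.3, 0.6 or 1.2 μM compound or vehicle. Cells were harvested, washed twice in PBS, stained with Hoechst 33258 (2 mg/mL in PBS) for 15 min at room temperature in darkness, washed, mounted and examined by fluorescence microscopy with a DAPI filter.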

[10] = test system: HL-60; assay: Induction of apoptosis in human HL60 cells assessed as morphological changes by measuring nuclear fragmentation at 0.3 to 1.2 uM after 48 hrs by Hoechst 33258 staining-based fluorescence microscopic analysis; assay type: functional, cell-based; outline: as §1
[11] = test system: HL-60; assay: Induction of apoptosis in human HL60 cells assessed as downregulation of Bcl2 expression at 0.3 to 1.2 uM after 48 hrs by Western blot analysis; assay type: functional, cell-based
Outline: (§2)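 HL-60 treated in triplicate with 0.3, 0.6 or 1.2 μM compound; exposure is 72 h in the methods and 48 h in the legend. Lysates were run on 10% SDS-PAGE, transferred to nitrocellulose, blocked in 5% milk, and probed overnight at 4 °C with monoclonal antibodies (Bcl-2, Bax, cytochrome c, caspase-9/-3, p53, cyclin B1, cdc2). ECL detection; densitometry relative to GAPDH.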

[12] = test system: HL-60; assay: Induction of apoptosis in human HL60 cells assessed as increase in cytosolic cytochrome c level at 0.3 to 1.2 uM after 48 hrs by Western blot analysis; assay type: functional, cell-based; outline: as §2

For `CN1c2ccccc2C(=O)N2CCc3c(n(CCCCC(=O)OCCCCOc4ccc(-c5cc(=S)ss5)cc4)c4ccccc34)C21` (configuration not stated), the IC50 [1] was > 100 µM, the Activity [2] was 35.32% and the viability at 0.3 µM [3] was 88.7%. It also gave an Activity [4] of 0.06%, a viability at 0.6 µM [5] of 64.5% and an Activity [6] of 19.5%. The viability at 1.2 µM [7] was 39.2%, the Activity [8] was 78.68% and the Activity [9] was “Active”. The Activity [10] was “Active”, the Activity [11] was “Active” and the Activity [12] was “Active”.
